Measured values from ChEMBL document CHEMBL4814060, “Design, synthesis and biological evaluation of novel pleuromutilin derivatives as potent anti-MRSA agents targeting the 50S ribosome” (Bioorg Med Chem, 2021).
Converted amounts (≈) assume the structure as drawn.

Tests used:
Staphylococcus aureus [1] = assay: Antibacterial activity against methicillin-resistant Staphylococcus aureus ATCC 43300 assessed as inhibition of visible growth incubated for 24 hrs by CLSI protocol based broth microdilution method; format: functional
Staphylococcus aureus [2] = assay: Antibacterial activity against Staphylococcus aureus ATCC 29213 assessed as inhibition of visible growth incubated for 24 hrs by CLSI protocol based broth microdilution method; format: functional
Staphylococcus aureus [3] = assay: Antibacterial activity against Staphylococcus aureus 144 assessed as inhibition of visible growth incubated for 24 hrs by CLSI protocol based broth microdilution method; format: functional
Staphylococcus aureus [4] = assay: Antibacterial activity against Staphylococcus aureus AD3 assessed as inhibition of visible growth incubated for 24 hrs by CLSI protocol based broth microdilution method; format: functional
Staphylococcus aureus [5] = assay: Antibacterial activity against methicillin-resistant Staphylococcus aureus ATCC 43300 assessed as reduction in bacterial growth at 4 times of MIC measured at 3 hrs by time kill assay; format: functional
Procedure, shortened: (§1)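 MRSA was grown in MH broth at 37 °C for 4.5 h and diluted to 1×10^6 CFU/mL. Compound was added at 1, 2, 4, 8, 16 or 32 × MIC; growth control had 0.9% saline only. Cultures were shaken at 37 °C and sampled at 0, 3, 6, 9 and 24 h. Samples were serially diluted in saline and plated on MH agar, with CFU counted after 24 h at 37 °C. Run in triplicate.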

Staphylococcus aureus [6] = assay: Bactericidal activity against methicillin-resistant Staphylococcus aureus ATCC 43300 assessed as reduction in bacterial growth at 1 to 32 times of MIC measured upto 24 hrs by time kill assay; format: functional, organism-based; conditions: time hrs <=24, TDE = time-dependent effect; procedure, shortened: as §1
[7] = target: Bacterial 70S ribosome (Bacteria) (UniProt P0A7V0+P60723+P0AG67+P0A7R5+P0A7R9+P0A7S3+P0A7S9+P0AG59+P0ADZ4+P0A7T3+P0AG63+P0A7T7+P0A7U3+P0A7U7+P68679+P0A7V3+P0A7V8+P0A7W1+P02358+P02359+P0A7W7+P0A7X3+P0A7J3+P0A7J7+P0AA10+P0ADY3+P02413+P0ADY7+P0AG44+P0C018+P0A7K6+P0A7L0+P0A7L3+P0AG48+P61175+P0ADZ0+P60624+P68919+P0A7L8+P0A7M2+P0A7M6+P60422+P0AG51+P0A7N1+P0A7M9+P0A7N4+P0A7N9+P0A7P5+P0A7Q1+Q2EEQ2+P0A7Q6+P60438+P62399+P0AG55+P0A7K2); assay: Binding affinity to Staphylococcus aureus ATCC 43300 50S ribosome assessed as dissociation rate constant by SPR analysis; format: subcellular
Procedure, shortened: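 The 50S subunit was purified from ATCC 43300 by sucrose cushion, a 7–30% sucrose gradient and PEG precipitation. Compounds at 100 µM in DMSO were photo-crosslinked onto the chip and printed four times each. Ribosome at 200–3200 nM in PBST (pH 7.4, 0.1% Tween 20) was run at 4 °C: association 600 s, then dissociation 360 s, both at 0.5 µL/s. Surface was regenerated with glycine-HCl pH 2.0.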

Staphylococcus aureus [8] = assay: In vivo antibacterial activity against methicillin-resistant Staphylococcus aureus ATCC 43300 infected in ICR/Swiss mouse model of neutropenic thigh infection assessed as reduction in bacterial growth at 20 mg/kg, iv administered 2 hrs after infection and tissue collected after 24 hrs and measured after 24 hrs […]; format: functional
Procedure, shortened: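 Female ICR/Swiss mice, 6 weeks old, were made neutropenic with ip cyclophosphamide (150 mg/kg at day −4, 100 mg/kg at day −1). Each thigh received about 10^7 CFU/mL MRSA in 0.1 mL. At 2 h, mice got a single iv dose of 20 mg/kg or saline, with 3 mice (6 thighs) per group. At 24 h, thighs were homogenized in iced saline, diluted and plated on MH agar, and CFU counted after 24 h at 37 °C.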

| Structure (SMILES) | MIC (Staphylococcus aureus [1]) [µg/mL] | MIC (Staphylococcus aureus [2]) [µg/mL] | MIC (Staphylococcus aureus [3]) [µg/mL] | MIC (Staphylococcus aureus [4]) [µg/mL] | Activity (Staphylococcus aureus [5]) [log10CFU/ml] | Activity (Staphylococcus aureus [6]) | Kdiss [7] | log10CFU/ml (Staphylococcus aureus [5]) | Activity (Staphylococcus aureus [8]) [log10CFU/g] |
| --- | --- | --- | --- | --- | --- | --- | --- | --- | --- |
| C=C[C@]1(C)C[C@@H](OC(=O)CSc2nc(N)n(C(=O)c3ccc(OC)cc3)n2)[C@]2(C)[C@H](C)CC[C@]3(CCC(=O)[C@H]32)[C@@H](C)[C@@H]1O | 0.25 (≈ 0.409 µM) | 0.25 (≈ 0.409 µM) | 0.5 (≈ 0.819 µM) | 0.25 (≈ 0.409 µM) | -2.42 | Tde | 2.22 10^-7M | – | – |
| C=C[C@]1(C)C[C@@H](OC(=O)CSc2nc(N)n(C(=O)c3cccc(OC)c3)n2)[C@]2(C)[C@H](C)CC[C@]3(CCC(=O)[C@H]32)[C@@H](C)[C@@H]1O | 0.25 (≈ 0.409 µM) | 0.5 (≈ 0.819 µM) | 0.5 (≈ 0.819 µM) | 0.5 (≈ 0.819 µM) | – | – | – | – | – |
| C=C[C@]1(C)C[C@@H](OC(=O)CSc2nc(N)n(C(=O)c3cccc(Cl)c3)n2)[C@]2(C)[C@H](C)CC[C@]3(CCC(=O)[C@H]32)[C@@H](C)[C@@H]1O | 0.25 (≈ 0.406 µM) | 0.25 (≈ 0.406 µM) | 0.5 (≈ 0.813 µM) | 0.25 (≈ 0.406 µM) | – | Tde | 4.94 10^-7M | -1.23 | – |
| C=C[C@]1(C)C[C@@H](OC(=O)CSc2nc(N)n(C(=O)c3ccccc3OC)n2)[C@]2(C)[C@H](C)CC[C@]3(CCC(=O)[C@H]32)[C@@H](C)[C@@H]1O | 1 (≈ 1.64 µM) | 1 (≈ 1.64 µM) | 1 (≈ 1.64 µM) | 1 (≈ 1.64 µM) | – | – | – | – | – |
| C=C[C@]1(C)C[C@@H](OC(=O)CSc2nc(N)n(C(=O)c3ccc(F)cc3Cl)n2)[C@]2(C)[C@H](C)CC[C@]3(CCC(=O)[C@H]32)[C@@H](C)[C@@H]1O | 1 (≈ 1.58 µM) | 1 (≈ 1.58 µM) | 1 (≈ 1.58 µM) | 0.5 (≈ 0.79 µM) | – | – | – | – | – |
| C=C[C@]1(C)C[C@@H](OC(=O)CSc2nc(N)n(C(=O)c3ccc(F)cc3)n2)[C@]2(C)[C@H](C)CC[C@]3(CCC(=O)[C@H]32)[C@@H](C)[C@@H]1O | 0.5 (≈ 0.835 µM) | 1 (≈ 1.67 µM) | 1 (≈ 1.67 µM) | 1 (≈ 1.67 µM) | – | – | – | – | – |
| C=C[C@]1(C)C[C@@H](OC(=O)CSc2nc(N)n(C(=O)c3ccccc3F)n2)[C@]2(C)[C@H](C)CC[C@]3(CCC(=O)[C@H]32)[C@@H](C)[C@@H]1O | 1 (≈ 1.67 µM) | 2 (≈ 3.34 µM) | 4 (≈ 6.68 µM) | 2 (≈ 3.34 µM) | – | – | – | – | – |
| C=C[C@]1(C)C[C@@H](OC(=O)CSc2nc(N)n(C(=O)c3cccc(C)c3)n2)[C@]2(C)[C@H](C)CC[C@]3(CCC(=O)[C@H]32)[C@@H](C)[C@@H]1O | 0.25 (≈ 0.42 µM) | 0.5 (≈ 0.841 µM) | 0.5 (≈ 0.841 µM) | 0.5 (≈ 0.841 µM) | – | – | 8.79 10^-6M | – | – |
| C=C[C@]1(C)C[C@@H](OC(=O)CSCCN(CC)CC)[C@]2(C)[C@H](C)CC[C@]3(CCC(=O)[C@H]32)[C@@H](C)[C@@H]1O [TIAMULIN] | 0.5 (≈ 1.01 µM) | 1 (≈ 2.03 µM) | 1 (≈ 2.03 µM) | 1 (≈ 2.03 µM) | – | – | – | – | 0.91 |
| C=C[C@]1(C)C[C@@H](OC(=O)CSc2nc(N)n(C(=O)c3ccc(Cl)cc3)n2)[C@]2(C)[C@H](C)CC[C@]3(CCC(=O)[C@H]32)[C@@H](C)[C@@H]1O | 0.5 (≈ 0.813 µM) | 1 (≈ 1.63 µM) | 1 (≈ 1.63 µM) | 1 (≈ 1.63 µM) | – | – | – | – | – |
| C=C[C@]1(C)C[C@@H](OC(=O)CSc2nc(N)n(C(=O)c3c(F)cccc3Cl)n2)[C@]2(C)[C@H](C)CC[C@]3(CCC(=O)[C@H]32)[C@@H](C)[C@@H]1O | 1 (≈ 1.58 µM) | 2 (≈ 3.16 µM) | 2 (≈ 3.16 µM) | 2 (≈ 3.16 µM) | – | – | – | – | – |
